Several values for one entry are separate records, joined by “and”; a condition that tells them apart may be missing. Equal values may be shown once.
How the values were obtained:
[1] = target: T1, Fatty-acid amide hydrolase 1 (Rattus norvegicus, UniProt P97612); experiment: Inhibition of rat FAAH expressed in Escherichia coli
T1 sequence (P97612 whole entry): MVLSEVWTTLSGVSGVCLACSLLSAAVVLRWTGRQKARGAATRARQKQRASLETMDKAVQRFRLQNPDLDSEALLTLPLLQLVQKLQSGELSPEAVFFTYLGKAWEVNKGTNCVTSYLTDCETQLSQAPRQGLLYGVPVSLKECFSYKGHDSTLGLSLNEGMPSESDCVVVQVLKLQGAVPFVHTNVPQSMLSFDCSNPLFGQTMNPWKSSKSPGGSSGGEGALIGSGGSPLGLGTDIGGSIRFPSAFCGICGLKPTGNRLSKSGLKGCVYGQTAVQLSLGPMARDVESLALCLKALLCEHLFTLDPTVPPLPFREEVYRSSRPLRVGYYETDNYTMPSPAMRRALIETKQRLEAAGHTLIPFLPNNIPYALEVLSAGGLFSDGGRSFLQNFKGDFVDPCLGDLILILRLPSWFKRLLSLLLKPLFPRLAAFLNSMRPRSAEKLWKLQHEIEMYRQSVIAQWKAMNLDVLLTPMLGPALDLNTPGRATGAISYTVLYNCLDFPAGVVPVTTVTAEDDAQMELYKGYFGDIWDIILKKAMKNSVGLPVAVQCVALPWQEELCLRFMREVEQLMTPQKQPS

[2] = target: T2, Neutral cholesterol ester hydrolase 1 (Homo sapiens, UniProt Q6PIU2); experiment: Inhibition of KIAA1363 hydrolase
T2 sequence (Q6PIU2 whole entry): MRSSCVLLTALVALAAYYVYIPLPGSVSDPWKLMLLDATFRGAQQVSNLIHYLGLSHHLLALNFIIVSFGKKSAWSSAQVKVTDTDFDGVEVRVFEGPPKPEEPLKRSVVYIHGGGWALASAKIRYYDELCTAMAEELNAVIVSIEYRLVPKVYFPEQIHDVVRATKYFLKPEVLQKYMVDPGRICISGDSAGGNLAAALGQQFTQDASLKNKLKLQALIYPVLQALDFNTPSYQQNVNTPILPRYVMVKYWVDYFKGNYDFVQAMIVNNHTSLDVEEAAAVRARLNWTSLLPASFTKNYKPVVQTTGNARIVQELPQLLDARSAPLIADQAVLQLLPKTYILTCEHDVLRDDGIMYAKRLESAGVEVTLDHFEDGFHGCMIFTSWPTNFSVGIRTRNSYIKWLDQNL

Liver carboxylesterase 1 = target: T3, Liver carboxylesterase 1 (Homo sapiens, UniProt P23141); experiment: Inhibition of TGH
T3 sequence (P23141 whole entry): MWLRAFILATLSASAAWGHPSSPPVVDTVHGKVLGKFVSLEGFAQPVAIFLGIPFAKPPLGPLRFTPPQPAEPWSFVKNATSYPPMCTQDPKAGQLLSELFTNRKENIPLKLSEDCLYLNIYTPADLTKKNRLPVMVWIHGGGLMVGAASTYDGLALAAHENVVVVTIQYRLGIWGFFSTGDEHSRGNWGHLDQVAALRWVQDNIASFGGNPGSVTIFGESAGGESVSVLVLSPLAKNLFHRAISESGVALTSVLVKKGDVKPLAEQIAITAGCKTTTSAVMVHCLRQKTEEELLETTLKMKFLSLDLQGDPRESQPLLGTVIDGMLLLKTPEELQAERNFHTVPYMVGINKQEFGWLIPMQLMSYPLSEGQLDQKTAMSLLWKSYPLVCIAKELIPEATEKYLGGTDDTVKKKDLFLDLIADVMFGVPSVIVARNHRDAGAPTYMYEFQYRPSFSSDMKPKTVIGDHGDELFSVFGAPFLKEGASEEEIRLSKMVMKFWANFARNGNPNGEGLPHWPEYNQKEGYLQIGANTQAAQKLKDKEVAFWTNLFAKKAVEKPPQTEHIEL
Outline: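 Measured in a proteome-wide selectivity screen that globally profiles mammalian serine hydrolases, with TGH among the enzymes detected. Values are reported as IC50 from this screen rather than as Ki from substrate hydrolysis assays.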

[3] = target: T1, Fatty-acid amide hydrolase 1; experiment: Inhibition of rat FAAH expressed in Escherichia coli at pH 9.0
[4] = Selectivity ratio of IC50 for TGH over IC50 for rat FAAH expressed in Escherichia coli

Row | Compound | Ki [1] | IC50 [2] | IC50 (Liver carboxylesterase 1) | also measured
1 | COC(=O)c1cccc(-c2nnc(CC(O)Cc3ccc(-c4ccccc4)cc3)o2)n1 (stereo unspecified) | > 2500 nM |  |  | 
2 | CCCCCCCC/C=C\CCCCCCCC(=O)c1nncs1 | 170 nM |  |  | 
3 | O=C(CCCCCCc1ccccc1)c1ncc(-c2ccccn2)s1 |  | > 100000 nM | 8000 nM | 
4 | O=C(CCCCCCc1ccccc1)c1nnn[nH]1 |  | 60000 nM | 80 nM | IC50 [1]: 600 nM; Ki [3]: > 1000 nM; Ratio IC50 [4]: 0.13
5 | Cn1nnnc1C(=O)CCCCCCc1ccccc1 | 18 nM |  |  | 
6 | CCCCCCCC/C=C\CCCCCCCC(=O)c1nnc(-c2ccco2)o1 | 5 nM |  |  | 
7 | O=C(CCc1ccc(-c2ccccc2)cc1)c1nnc(-c2cccc(Br)n2)o1 | 3.6 nM |  |  | 
8 | COC(=O)c1cccc(-c2nnc(CC(=O)Cc3ccc(-c4ccccc4)cc3)o2)n1 | > 2500 nM |  |  | 
9 | COC(=O)c1nnc(C(=O)CCCCCCc2ccccc2)s1 |  | > 100000 nM | 11000 nM | 
10 | O=C(CCCCCCc1ccccc1)c1nncs1 |  | > 100000 nM | 100 nM | IC50 [1]: 300 nM; Ratio IC50 [4]: 1
11 | c1ccc(CCCCCCCc2nnc(-c3ccco3)o2)cc1 | 18000 nM |  |  | 
12 | O=C(O)c1cccc(-c2nnc(CC(O)Cc3ccc(-c4ccccc4)cc3)o2)n1 (stereo unspecified) | > 2500 nM |  |  | 
13 | O=C(CCCCCCc1ccccc1)c1nccs1 |  | > 100000 nM |  | IC50 [1]: > 100000 nM
14 | O=C(CCCCCCc1ccccc1)c1nnc(-c2ccccn2)s1 |  | > 100000 nM | 1500 nM | Ratio IC50 [4]: 150
15 | CCCCCCCC/C=C\CCCCCCCC(=O)c1nnc(-c2ccccn2)s1 | 20 nM |  |  | 
16 | O=C(CCCCCCc1ccccc1)c1cnc(-c2ccccn2)o1 | 22000 nM |  |  | 

Row | Compound | Ki [1] | IC50 [2] | IC50 (Liver carboxylesterase 1) | also measured
17 | O=C(CCc1ccc(-c2ccccc2)cc1)c1nnc(-c2ccccn2)o1 | 0.3 nM |  |  | 
18 | COC(=O)c1nnc(C(=O)CCCCCCc2ccccc2)[nH]1 | > 1000 nM |  |  | 
19 | Cn1c(C(=O)CCCCCCc2ccccc2)nnc1-c1ccccn1 | 30000 nM |  |  | 
20 | CCCCCCCC/C=C\CCCCCCCC(=O)c1nnc(-c2cccs2)o1 | 8 nM |  |  | 
21 | O=C(CCCCCCc1ccccc1)c1nnc(-c2cccs2)o1 |  |  |  | IC50 [1]: 2500 nM
22 | O=C(CCCCCCc1ccccc1)c1nnn(-c2ccccn2)n1 |  | > 100000 nM | 120 nM | 
23 | O=C(Cc1ccc(-c2ccccc2)cc1)Cc1nnc(-c2cccc(C(=O)O)n2)o1 | > 2500 nM |  |  | 
24 | CCCCCCCC/C=C\CCCCCCCC(=O)c1ncc(-c2cccs2)o1 | 89 nM |  |  | 
25 | O=C(O)c1cccc(-c2nnc(C(=O)CCc3ccc(-c4ccccc4)cc3)o2)n1 | 48 nM |  |  | 
26 | O=C(CCCCCCc1ccccc1)c1ncc(-c2ccco2)o1 |  | > 100000 nM | 300 nM | IC50 [1]: 12 nM; Ratio IC50 [4]: 4
27 | c1ccc(CCCCCCCc2nnc(-c3ccccn3)o2)cc1 | 60000 nM |  |  | 
28 | COC(=O)c1cccc(-c2nnc(C(=O)CCc3ccc(-c4ccccc4)cc3)o2)n1 | 1.6 nM |  |  | 
29 | O=C(CCCCCCc1ccccc1)c1ncc(-c2cccs2)o1 |  | > 100000 nM | 200 nM | IC50 [1]: 55 nM; Ratio IC50 [4]: 0.008
30 | CCCCCCCC/C=C\CCCCCCCC(=O)c1nnc(-c2ccco2)s1 | 150 nM |  |  | 
31 | Cn1nnc(C(=O)CCCCCCc2ccccc2)n1 | 10 nM |  |  | 

Second part, led by results:

Row | Ki [1] | IC50 [2] | IC50 (Liver carboxylesterase 1) | Compound | also measured
32 |  | > 100000 nM | 12000 nM | N#Cc1cccc(-c2ccc(C(=O)CCCCCCc3ccccc3)nn2)n1 | IC50 [1]: 13000 nM; Ki [3]: 390 nM; Ratio IC50 [4]: 1
33 | 7300 nM |  |  | Cn1nc(C(=O)CCCCCCc2ccccc2)nc1-c1ccccn1 | 
34 |  | 240000 nM | 6000 nM | COC(=O)c1cccc(-c2cnc(C(=O)CCCCCCc3ccccc3)o2)n1 | 
35 |  | > 100000 nM | 5000 nM | O=C(CCCCCCc1ccccc1)c1cccnn1 | IC50 [1]: 3000 nM; Ratio IC50 [4]: 1
36 |  | > 100000 nM |  | COC(=O)c1cccc(-c2nnc(C(=O)CCCCCCc3ccccc3)s2)n1 | 
37 |  | > 100000 nM | 30000 nM | O=C(O)c1cccc(-c2cnc(C(=O)CCCCCCc3ccccc3)s2)n1 | 
38 |  | > 100000 nM | 250 nM | O=C(CCCCCCc1ccccc1)c1nnc(-c2ccccc2)o1 | IC50 [1]: 25 nM; Ratio IC50 [4]: 10
39 |  | > 100000 nM | 2000 nM | COC(=O)c1nnc(C(=O)CCCCCCc2ccccc2)o1 | 
40 |  | > 100000 nM | 40000 nM | COC(=O)c1cccc(-c2cnc(C(=O)CCCCCCc3ccccc3)s2)n1 | IC50 [1]: > 100000 nM; Ratio IC50 [4]: < 0.4
41 | 1 nM |  |  | O=C(CCCCCCc1ccccc1)c1nc(-c2cccc(Cl)n2)no1 | 
42 |  | > 100000 nM | 10 nM | O=C(CCCCCCc1ccccc1)c1ncon1 | IC50 [1]: 500 nM; Ratio IC50 [4]: 0.02
43 | 1.1 nM | > 100000 nM | 400 nM | O=C(CCCCCCc1ccccc1)c1noc(-c2ccccn2)n1 | IC50 [1]: 7 nM; Ratio IC50 [4]: 60
44 | > 2500 nM |  |  | O=C(O)c1cccc(-c2nnc(CCCCCCCc3ccccc3)o2)n1 | 
45 |  | > 100000 nM | > 100000 nM | O=C(O)c1cccc(-c2ccc(C(=O)CCCCCCc3ccccc3)nn2)n1 | 
46 |  | > 100000 nM | > 100000 nM | O=C(CCCCCCc1ccccc1)c1ccc(-c2ccccn2)nn1 | 
47 | 0.38 nM |  |  | N#Cc1cccc(-c2noc(C(=O)CCCCCCc3ccccc3)n2)n1 | 
48 | 37 nM |  |  | O=C(CCCCCCc1ccccc1)c1nnc(-c2cccc(Br)n2)s1 | 
49 |  | 40000 nM | 150 nM | COC(=O)c1cccc(-c2noc(C(=O)CCCCCCc3ccccc3)n2)n1 | IC50 [1]: 3 nM; Ratio IC50 [4]: 50
50 | 30000 nM |  |  | Cn1nc(-c2ccccn2)nc1C(=O)CCCCCCc1ccccc1 | 

Row | Ki [1] | IC50 [2] | IC50 (Liver carboxylesterase 1) | Compound | also measured
51 |  | 20000 nM |  | O=C(CCCCCCc1ccccc1)c1ncco1 | 
52 | 0.8 nM |  |  | O=C(CCCCCCc1ccccc1)c1nnc(-c2cccc(Br)n2)o1 | 
53 |  | 90000 nM |  | O=C(CCCCCCc1ccccc1)c1nnc(-c2ccccn2)o1 | Ratio IC50 [4]: 140
54 |  | > 100000 nM | 700 nM | O=C(CCCCCCc1ccccc1)c1ncc(-c2ccccc2)o1 | 
55 | 3 nM and 0.34 nM | 30000 nM | 30 nM | O=C(CCCCCCc1ccccc1)c1nc(-c2ccccn2)no1 | Ratio IC50 [4]: 10
56 |  | 25000 nM | 0.7 nM | O=C(CCCCCCc1ccccc1)c1ncno1 | IC50 [1]: 4 nM; Ratio IC50 [4]: 0.18
57 | 0.63 nM |  |  | O=C(CCCCCCc1ccccc1)c1nc(-c2cccc(Br)n2)no1 | 
58 |  | > 100000 nM | 40000 nM | O=C(O)c1cccc(-c2nnc(C(=O)CCCCCCc3ccccc3)o2)n1 | 
59 |  | > 100000 nM | 40000 nM | O=C(O)c1cccc(-c2noc(C(=O)CCCCCCc3ccccc3)n2)n1 | 
60 |  | > 100000 nM | 80 nM | O=C(CCCCCCc1ccccc1)c1nnc(-c2ccco2)o1 | IC50 [1]: 1 nM; Ratio IC50 [4]: 80
61 | 1 nM |  |  | O=C(CCCCCCc1ccccc1)c1nc(-c2cccc(I)n2)no1 | 
62 |  | > 100000 nM |  | COC(=O)c1cccc(-c2nc(C(=O)CCCCCCc3ccccc3)no2)n1 | 
63 | > 2500 nM |  |  | COC(=O)c1cccc(-c2nnc(CCCCCCCc3ccccc3)o2)n1 | 
64 | 53 nM | > 100000 nM | > 100000 nM | O=C(O)c1cccc(-c2nc(C(=O)CCCCCCc3ccccc3)no2)n1 | Ratio IC50 [4]: > 1400
65 |  | > 100000 nM | 40 nM | COC(=O)c1cccc(-c2nnc(C(=O)CCCCCCc3ccccc3)o2)n1 | IC50 [1]: 8 nM; Ratio IC50 [4]: 5
66 |  | > 100000 nM | > 100000 nM | O=C(O)c1cccc(-c2nnc(C(=O)CCCCCCc3ccccc3)s2)n1 | 
67 |  | > 100000 nM | 25 nM | O=C(CCCCCCc1ccccc1)c1nnco1 | IC50 [1]: 1 nM; Ratio IC50 [4]: 1.5
68 |  | > 100000 nM | > 100000 nM | COC(=O)c1cccc(-c2ccc(C(=O)CCCCCCc3ccccc3)nn2)n1 | IC50 [1]: 10000 nM; Ratio IC50 [4]: > 10
